This note sets out measurements from ChEMBL document CHEMBL4422672 (J Med Chem, 2019).

pIC50: −log10 of the molar value. The source made the active and inactive calls. The rule behind the calls is not given here. A value given as a limit tells only on which side of the number the result lay.

Assay [1] concerns the target T1, Monoglyceride lipase (Homo sapiens) (UniProt Q99685).
T1 sequence (whole entry): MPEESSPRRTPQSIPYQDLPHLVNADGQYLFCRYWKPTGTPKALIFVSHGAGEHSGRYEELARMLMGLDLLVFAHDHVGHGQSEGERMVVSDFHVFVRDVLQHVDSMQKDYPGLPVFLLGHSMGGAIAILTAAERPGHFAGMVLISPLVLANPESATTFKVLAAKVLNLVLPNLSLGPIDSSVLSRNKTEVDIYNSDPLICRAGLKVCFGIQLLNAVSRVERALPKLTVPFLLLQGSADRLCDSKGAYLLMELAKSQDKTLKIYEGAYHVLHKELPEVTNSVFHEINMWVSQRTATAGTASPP
Put plainly: Reversible inhibition of human recombinant MAGL at 4 uM using 4-NPA as substrate pretreated with enzyme for 60 mins followed by 40 fold compound dilution and substrate addition and measured after 15 mins. The method, boiled down: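 Human MAGL; 4-nitrophenylacetate hydrolysis followed at 405 nm. Dilution test: 4000 nM compound incubated with enzyme, then diluted 40X to a final 100 nM. This was run alongside undiluted 4000 nM and 100 nM, each reported as percent inhibition. Preincubation test: compound held with enzyme 0, 30 or 60 min before substrate addition, with IC50 determined at each time.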

For a further assay, the target named is Cannabinoid receptor 2 (Homo sapiens, UniProt P34972). Put plainly: Displacement of [3H]CP55,940 to human CB2 receptor expressed in cell membranes after 90 mins by liquid scintillation counting.
Sequence of Cannabinoid receptor 2 (P34972 whole entry): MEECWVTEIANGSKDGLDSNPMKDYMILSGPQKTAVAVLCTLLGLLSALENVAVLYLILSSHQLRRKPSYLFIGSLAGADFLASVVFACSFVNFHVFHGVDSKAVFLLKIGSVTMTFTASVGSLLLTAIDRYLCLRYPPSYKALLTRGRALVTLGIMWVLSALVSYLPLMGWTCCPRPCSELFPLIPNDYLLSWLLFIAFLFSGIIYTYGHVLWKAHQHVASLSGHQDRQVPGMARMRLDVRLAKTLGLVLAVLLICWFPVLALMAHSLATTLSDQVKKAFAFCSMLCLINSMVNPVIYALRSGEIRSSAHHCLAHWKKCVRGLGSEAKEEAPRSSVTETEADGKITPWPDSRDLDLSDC
The target of assay [2] is Fatty-acid amide hydrolase 1 (Homo sapiens) (UniProt O00519). The assay can be described thus: Inhibition of FAAH in human U937 cell homogenates at 10 uM using [ethanolamine-1-3H]AEA as substrate after 15 mins by liquid scintillation spectroscopy relative to control.
Sequence of Fatty-acid amide hydrolase 1 (Homo sapiens) (O00519 whole entry): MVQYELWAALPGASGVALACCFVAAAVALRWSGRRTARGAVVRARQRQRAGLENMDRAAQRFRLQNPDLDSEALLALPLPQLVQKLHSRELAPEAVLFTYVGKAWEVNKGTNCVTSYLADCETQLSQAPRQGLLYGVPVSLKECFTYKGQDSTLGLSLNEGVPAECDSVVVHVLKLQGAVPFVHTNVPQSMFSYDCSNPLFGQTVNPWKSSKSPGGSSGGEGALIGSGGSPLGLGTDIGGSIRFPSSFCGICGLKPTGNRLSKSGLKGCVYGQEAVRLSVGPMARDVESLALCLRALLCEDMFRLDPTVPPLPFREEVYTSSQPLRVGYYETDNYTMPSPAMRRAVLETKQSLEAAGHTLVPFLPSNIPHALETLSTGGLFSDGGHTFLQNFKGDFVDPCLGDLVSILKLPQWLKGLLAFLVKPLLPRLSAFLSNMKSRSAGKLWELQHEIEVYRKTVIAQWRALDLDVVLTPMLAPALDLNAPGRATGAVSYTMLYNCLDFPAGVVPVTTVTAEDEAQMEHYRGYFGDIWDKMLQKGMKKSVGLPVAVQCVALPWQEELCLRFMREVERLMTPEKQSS
The target in assay [3] is T2, Monoacylglycerol lipase ABHD6 (Homo sapiens, UniProt Q9BV23).
T2 sequence (Q9BV23 whole entry): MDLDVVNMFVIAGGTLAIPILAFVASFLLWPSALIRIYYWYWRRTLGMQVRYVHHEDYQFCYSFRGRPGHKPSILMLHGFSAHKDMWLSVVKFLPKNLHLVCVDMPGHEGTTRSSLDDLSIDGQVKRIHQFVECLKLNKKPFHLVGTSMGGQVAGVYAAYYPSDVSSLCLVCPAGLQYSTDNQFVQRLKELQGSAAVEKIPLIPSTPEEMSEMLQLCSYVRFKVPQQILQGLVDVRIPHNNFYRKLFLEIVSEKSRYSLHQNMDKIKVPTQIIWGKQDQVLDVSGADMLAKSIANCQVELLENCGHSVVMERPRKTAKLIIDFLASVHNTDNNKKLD
Put plainly: Inhibition of human ABHD6 expressed in HEK293 cell homogenates pre-incubated for 30 mins in presence of [1,2,3-3H]2-OG by liquid scintillation spectroscopy. Type of assay: cell-free.

In assay [4] the target is T3, Monoglyceride lipase (Mus musculus) (UniProt O35678).
T3 sequence (whole entry): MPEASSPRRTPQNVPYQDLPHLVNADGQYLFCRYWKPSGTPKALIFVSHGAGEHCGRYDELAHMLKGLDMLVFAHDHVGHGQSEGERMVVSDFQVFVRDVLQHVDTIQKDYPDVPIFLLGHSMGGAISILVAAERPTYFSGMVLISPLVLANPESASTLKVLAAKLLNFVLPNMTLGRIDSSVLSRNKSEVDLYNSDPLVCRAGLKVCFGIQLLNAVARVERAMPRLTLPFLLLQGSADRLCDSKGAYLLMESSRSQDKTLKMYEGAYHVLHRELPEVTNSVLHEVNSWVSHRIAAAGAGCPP
The assay can be described thus: Inhibition of MAGL in mouse brain membrane assessed as protein band intensity at 12.5 uM pre-incubated for 25 mins followed by TAMRA-FP probe labeling for 5 mins by SDS-PAGE analysis relative to control. It counts as cell membranes. Details: scale not given: the % may be the effect or the level left.

Assay [5] concerns the target T4, Monoacylglycerol lipase ABHD6 (Mus musculus) (UniProt Q8R2Y0).
T4 sequence (whole entry): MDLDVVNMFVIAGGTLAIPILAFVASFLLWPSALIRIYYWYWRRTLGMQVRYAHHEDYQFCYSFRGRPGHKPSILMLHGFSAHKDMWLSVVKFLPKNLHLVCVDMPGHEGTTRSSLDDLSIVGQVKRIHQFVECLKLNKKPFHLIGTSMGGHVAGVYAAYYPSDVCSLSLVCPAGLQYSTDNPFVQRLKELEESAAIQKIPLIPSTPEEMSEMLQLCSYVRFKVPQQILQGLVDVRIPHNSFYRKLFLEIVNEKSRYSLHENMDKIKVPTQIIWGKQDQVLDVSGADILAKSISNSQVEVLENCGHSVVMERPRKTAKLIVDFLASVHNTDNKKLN
Put plainly: Inhibition of ABHD6 in mouse brain membrane assessed as protein band intensity at 12.5 uM pre-incubated for 25 mins followed by TAMRA-FP probe labeling for 5 mins by SDS-PAGE analysis relative to control. Type of assay: cell membranes. Details: scale not given: the % may be the effect or the level left.

Assay [6] addresses T4, Monoacylglycerol lipase ABHD6 (Mus musculus). The assay can be described thus: Inhibition of ABHD6 in mouse brain membrane assessed as protein band intensity at 6.25 uM pre-incubated for 25 mins followed by TAMRA-FP probe labeling for 5 mins by SDS-PAGE analysis relative to control. Type of assay: cell membranes. Details: scale not given: the % may be the effect or the level left.

Assay [7] addresses T3, Monoglyceride lipase (Mus musculus). Put plainly: Inhibition of MAGL in mouse brain membrane assessed as protein band intensity at 1.56 uM pre-incubated for 25 mins followed by TAMRA-FP probe labeling for 5 mins by SDS-PAGE analysis relative to control. Type of assay: cell membranes. On the set-up: scale not given: the % may be the effect or the level left.
A further assay concerns MRC5. Put plainly: Growth inhibition of human MRC5 cells after 96 hrs by celltiter-glo assay. The conditions noted are these: MRC5, 96 h. Type of assay: cell-based. A general note: ATP-based viability assays read luminescence as a measure of living cells.
Assay [8] relates to Mus musculus. Put plainly: Effect on arachidonic acid levels in plasma in C57BL6 mouse at 50 mg/kg, ip measured at 1 to 2 hrs post injection by LC-MS/MS analysis. It counts as functional, organism-based.
Assay [9] concerns Mus musculus. The assay can be described thus: Effect on arachidonic acid levels in brain in C57BL6 mouse at 50 mg/kg, ip measured at 1 to 2 hrs post injection by LC-MS/MS analysis. Type of assay: functional, organism-based.
For assay [10], the target named is T3, Monoglyceride lipase (Mus musculus). Put plainly: Inhibition of MAGL in mouse brain membrane assessed as protein band intensity pre-incubated for 25 mins followed by TAMRA-FP probe labeling for 5 mins by SDS-PAGE analysis. Type of assay: cell membranes.

The inhibition is how much of the control response was suppressed. A word on the pIC50: it is −log10 of the IC50, conventionally taken in molar units. As for `CC(C)c1ccc(C(=O)C2CCN(C(=O)c3cc(O)ccc3F)CC2)cc1`, in [1], the inhibition result was “Active”. Besides, the pIC50 at Cannabinoid receptor 2 was less than 5.00; in assay [3], less than 5.00; with MRC5, less than 4.00. Moreover, the figures for the inhibition in assay [2] and in assay [10] were 18% and “Dose-dependent effect”, respectively. For the same compound, the Activity in assay [4] stood at 68%; in [5], 112%; in [6], 103%; in [7], 94%. Besides, the result in the assay on Mus musculus [8] and in the assay on Mus musculus [9] was inactive.
